Source: PubChem
An excerpt weighted towards active compounds, which were near 1.2% of everything screened.
M1 ag parental – nonselective activator or artifact in parental CHO-K1 cells; activation, % at 3 µM; actives 0.48% (n = 360,000); Fluo-8 calcium fluorescence; scaled to maximal ATP response, vehicle zero; AID 602248; in the data active = activation above about 15%;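 note: untransfected CHO-K1 host cells lacking M1 receptor as counterscreen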
TRPML3 agonist – agonists of human TRPML3 channel. Q8TDD5. HEK293 TRPML3-YFP, Fluo-8 calcium fluorescence; 100% = the carbachol control signal. activation, % at 3 µM. actives 0.29% (n = 220,000);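 active = activation above its plate's cutoff, the mean activation of the plate's test wells plus 3 SD, cut at about 12% in these data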;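 note: 0% = DMSO only wells and 100% = carbachol wells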
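system = HEK293 cells stably carrying human TRPML3-YFP | doses = one concentration, 3 µM nominal, 0.3% DMSO | timing = dye loading 1 h 37 °C then 30 min ambient, 125 s read | detection = Fluo-8 calcium dye fluorescence, ex 470-495, em 515-575 nm | benchmarks = high control carbachol 87 µM, low control DMSO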
M1 PAM parental – M1 PAM counterscreen hit in parental CHO-K1 cells | activation, % at 3 µM | ATP EC20, Fluo-8 calcium fluorescence; 0% at ATP EC20, 100% at ATP max | actives 0.02% (n = 360,000);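 active = activation above the run cutoff, the mean activation of all test compounds plus 3 SD, cut at about 40% in these data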;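 note: peak over basal fluorescence ratio in a 140 s read after ATP addition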
CHO-K1 Ca antag – counter-screen for M1 antagonists: effect in parental CHO-K1 cells; AID 602250; ATP-induced calcium, Fluo-8 fluorescence; inhibition, % at 3 µM; actives 0.6% (n = 360,000);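 active = inhibition above a per-plate cutoff, the plate's mean sample inhibition plus 3 SD, cut at about 24% in these data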;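 note: 0% = DMSO plus EC80 ATP and 100% = DMSO alone without ATP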
zfTRPN1 agonist – zebrafish TRPN1 (NompC) channel agonism | actives 0.18% (n = 220,000) | AID 1424 | activation, % at 3 µM | HEK293 zebrafish TRPN1-YFP, Fluo-8 calcium fluorescence; 100% = response to 87 µM carbachol;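 active = activation above its plate's cutoff, the mean activation of test wells on that plate plus 3 SD, cut at about 19% in these data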;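 note: 0% = DMSO alone and 100% = 87 µM carbachol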
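Control set: carbachol 87 µM as high control, DMSO as low control; system: HEK293 stable line with zebrafish TRPN1-YFP; read-out: % activation versus carbachol response; detection: intracellular calcium fluorescence with Fluo-8; doses: single test compound dose, 3 µM nominal, 0.3% DMSO; schedule: dye 1 h 37 °C plus 30 min RT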
Active calls of the source: *; x = not tested or not shown.

SMILES	M1 ag parental	TRPML3 agonist	M1 PAM parental	CHO-K1 Ca antag	zfTRPN1 agonist
Fc1ccc(-c2cc(C(F)(F)C(F)F)[nH]n2)cc1	26.3*	10.2	5.9	-1.5	13.1
COC(=O)c1ccc(NC(=O)Nc2ccccc2F)cc1	2.9	2.9	-8.1	12.4	6.7
CN1CCN(C(=O)CCCOc2cc(=O)n(C)c3ccccc23)CC1	0.7	0.8	10.1	-3.8	-0.5
N#Cc1ccc(S(=O)(=O)N2CCCCC2c2cc(C(=O)NCc3ccccc3)no2)cc1 (centres undefined)	1.2	x	9.4	-8.4	x
CC(=O)C1=CCC(c2ccccc2)N(S(=O)(=O)c2ccccc2)C1 (centres undefined)	0.2	x	-3.8	15.5	x
COC(=O)c1ccc(NC(=O)Nc2ccc([N+](=O)[O-])cc2)cc1	15.9*	x	-6.2	19.8	x
CCOc1ccc(NS(=O)(=O)c2ccc(C(=O)N3CC(C)OC(C)C3)cc2)cc1 (centres undefined)	41.1*	x	1.8	-0.3	x
Nc1nc(Cl)cc(N2CCC(c3cc(-c4ccc(Cl)cc4)n[nH]3)CC2)n1	20.6*	3.8	-0.2	-1.0	4.8
CNC(C)C(=O)NC(C(=O)NC(C)C(=O)NNc1ccccc1)C(C)C (centres undefined)	-0.1	x	9.2	0.7	x
O=C(Nc1ccc(F)cc1F)N1CCN(CCc2ccccc2)CC1	29.9*	1.6	17.1	-10.1	1.2
COc1cc(C(=O)NCc2cc3ccccc3n2C)cc(OC)c1OC	16.4*	x	-11.3	15.9	x
Cc1cc(C(=O)Nc2ccon2)ccc1[N+](=O)[O-]	21.4*	x	2.1	2.5	x
CCN(CC)C(=O)C1c2ccccc2Oc2ccccc21	27.3*	x	5.7	1.7	x
O=C(N/N=C\c1ccc(Cl)s1)C1COc2ccccc2O1 (centres undefined)	5.9	0.3	22.0	-9.6	-0.3
COc1ccc(-n2nnnc2C(c2cccc3ccccc23)N2CCN(C/C=C/c3ccccc3)CC2)cc1 (centres undefined)	-0.1	x	-9.8	13.8	x
Fc1ccc(NC(=S)Nc2ccc(F)c(Cl)c2)cc1Cl	10.2	1.3	2.8	28.2*	2.9
Cc1cc2ccccc2n1CCNCc1c(C(=O)N2CCOCC2)nc2ccccn12	11.1	0.4	11.6	23.7*	-1.2
CCOc1ccc(NC(=O)c2ccccc2CO)cc1	0.1	-0.4	-6.9	29.8*	1.1
O=C(CSC1=NCCS1)Nc1ccccc1F	6.2	0.0	12.7	-1.5	1.0
CCCCNS(=O)(=O)NC(=O)C1=C(N2CCCC2)COC1=O	-0.6	x	-20.9	26.7*	x
CC1(C(=O)OCC(=O)NC(=O)NCc2ccccc2)CC1(Cl)Cl (centres undefined)	15.2*	-0.2	19.1	-10.4	-0.8
CCOC1=C2[C@H](c3ccccc3)N(S(=O)(=O)c3ccc(C)cc3)C(C(C)(C)C)[C@H]2C(C#N)(C#N)C(C#N)(C#N)C1 (some centres undefined)	0.8	x	14.3	1.0	x
COc1ccc(-c2cc(C3CCN(Cc4ccc([N+](=O)[O-])cc4)CC3)[nH]n2)cc1	1.5	1.2	-6.6	14.8	2.2
CC1(C(=O)NCc2cccs2)CCN1C(=O)Cc1cccc2ccccc12 (centres undefined)	2.6	x	26.8	-8.2	x
COC(=O)c1cccc(NC(=O)NC(=O)c2ccccc2Cl)c1	-0.1	0.1	-0.5	-2.8	1.9
SMILES	M1 ag parental	TRPML3 agonist	M1 PAM parental	CHO-K1 Ca antag	zfTRPN1 agonist
CCOC(=O)/C(=C/C=C1\Sc2cc(OCC)c(OCC)cc2N1CC)C(C)=O	45.6*	30.3*	-15.3	30.4*	46.4*
COc1ccc2c(COC(=O)CNS(=O)(=O)c3ccccc3)cc(=O)oc2c1	2.0	x	6.7	-13.0	x
Cc1cccc(NC(=S)NNc2ncc(C(F)(F)F)cc2Cl)c1	4.5	2.3	-3.3	4.3	2.8
CCN1CCN(C(=O)c2cc3cc(F)ccc3[nH]2)CC1	-0.5	x	-28.7	33.8*	x
CCC(CC)=NNC(=O)c1ccccc1OCc1ccc(F)cc1	0.2	-1.1	14.3	-6.6	0.1
OCCCc1nc2n(n1)C(c1cccs1)C=C(c1ccc(Br)cc1)N2 (centres undefined)	x	0.3	x	x	-1.0
